According to ChEMBL document CHEMBL1629676, “Inhibitory and bactericidal activities of daptomycin, vancomycin, and teicoplanin against methicillin-resistant Staphylococcus aureus isolates collected from 1985 to 2007” (2009):
≈ marks a conversion by molar mass, not a printed value.

Experiments:
Staphylococcus aureus [1] = test: Antimicrobial activity against methicillin-resistant Staphylococcus aureus by broth dilution assay; assay type: functional
Staphylococcus aureus [2] = test: Antimicrobial activity against methicillin-resistant Staphylococcus aureus assessed as >=3log10 CFU/ml reduction in bacterial growth after 24 to 48 hrs by CLSI method; assay type: functional
Procedure, shortened: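 MBC per CLSI: entire 0.1 ml from the MIC well and from wells 4 dilutions above the MIC spread on blood agar, dried 20 min, then spread evenly; incubated 35 to 37°C for 24 to 48 h. MBC taken as the lowest dilution giving ≥99.9% (≥3-log10 CFU/ml) reduction versus the growth control count.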

| SMILES | MIC50 (Staphylococcus aureus [1]) | MIC90 (Staphylococcus aureus [1]) | MBC50 (Staphylococcus aureus [2]) | MBC90 (Staphylococcus aureus [2]) |
| --- | --- | --- | --- | --- |
| CC(=O)N[C@@H]1[C@H](Oc2c3cc4cc2Oc2ccc(cc2Cl)[C@@H](O[C@@H]2O[C@@H](CO)[C@@H](O)[C@H](O)[C@@H]2NC(C)=O)[C@@H]2NC(=O)[C@H](NC(=O)[C@@H]4NC(=O)[C@H]4NC(=O)[C@@H](Cc5ccc(c(Cl)c5)O3)NC(=O)[C@H](N)c3ccc(O)c(c3)Oc3cc(O)cc4c3)c3ccc(O)c(c3)-c3c(O[C@H]4O[C@H](CO)[C@@H](O)[C@@H](O)[C@@H]4O)cc(O)cc3[C@@H](C(=O)O)NC2=O)O[C@@H](CO)[C@@H](O)[C@@H]1O | 1 µg/mL (≈ 0.566 µM) | 1 µg/mL (≈ 0.566 µM) | 2 µg/mL (≈ 1.13 µM) | 32 µg/mL (≈ 18.1 µM) |
| CCCCCCCCCC(=O)N[C@@H](Cc1c[nH]c2ccccc12)C(=O)N[C@H](CC(N)=O)C(=O)N[C@@H](CC(=O)O)C(=O)N[C@@H]1C(=O)NCC(=O)N[C@@H](CCCN)C(=O)N[C@@H](CC(=O)O)C(=O)N[C@H](C)C(=O)N[C@@H](CC(=O)O)C(=O)NCC(=O)N[C@H](CO)C(=O)N[C@@H]([C@H](C)CC(=O)O)C(=O)N[C@@H](CC(=O)c2ccccc2N)C(=O)O[C@@H]1C | 0.5 µg/mL (≈ 0.309 µM) | 0.5 µg/mL (≈ 0.309 µM) | 0.5 µg/mL (≈ 0.309 µM) | 1 µg/mL (≈ 0.617 µM) |
| CN[C@H](CC(C)C)C(=O)N[C@H]1C(=O)N[C@@H](CC(N)=O)C(=O)N[C@H]2C(=O)N[C@H]3C(=O)N[C@H](C(=O)N[C@H](C(=O)O)c4cc(O)cc(O)c4-c4cc3ccc4O)[C@H](O)c3ccc(c(Cl)c3)Oc3cc2cc(c3O[C@@H]2O[C@H](CO)[C@@H](O)[C@H](O)[C@H]2O[C@H]2C[C@](C)(N)[C@H](O)[C@H](C)O2)Oc2ccc(cc2Cl)[C@H]1O [VANCOMYCIN] | 1 µg/mL (≈ 0.69 µM) | 1 µg/mL (≈ 0.69 µM) | 1 µg/mL (≈ 0.69 µM) | 1 µg/mL (≈ 0.69 µM) |
